Source: PMC6218153 (Journal of Alzheimer's Disease Reports, 2018)
Marks after values point to notes of the source that are not given here. Where no end group is shown, it is not given here.

How the values were obtained:
[1] = Metabolic stability in mouse plasma; type: in vitro ADME
How it was run: (§1)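 Test compound (100 μM stock in methanol) added to 1 μM final in plasma or brain homogenate (1:3 brain:PBS, w/v) and incubated at room temperature. Sampled at 15 and 30 min and 1, 2 and 4 h; time-zero samples pre-quenched with methanol. Proteins were methanol-precipitated; supernatant evaporated, reconstituted in 0.1% formic acid and analysed by LC/MS/MS. Duplicates per time point; results expressed as % of time 0.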

[2] = Metabolic stability in mouse brain homogenate; type: in vitro ADME
How it was run: as §1

[3] = Metabolic stability in human brain homogenate; type: in vitro ADME
How it was run: as §1

[4] = PK study in plasma and CSF after single IV, SC or IN dose; type: in vivo, rat
How it was run: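 Cannulated rats (jugular vein, intracisternal; n = 6/route) received a single dose in PBS: IV or SC ~11 mg/kg over 1 min, or IN ~5.5 mg/kg, 10 μL per nostril at 6-min intervals over 18 min. K2EDTA plasma was taken pre-dose to 165 min and CSF pre-dose to 150/180 min. LC/MS/MS (ESI+, 1007.55 > 876.35) with noncompartmental PK; CL = Dose/AUC. CSF ratio = dose-normalised CSF AUC relative to IV.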

## DEEEDEEL [P8, DEEEDEEL]
[1]
  half-life: > 4 h
  remaining at 2 h, 1 μM: 100%
[2]
  remaining at 2 h, 1 μM: 49.2%
[3]; human brain homogenate, 1μM P8, room temperature
  half-life: 2 h
[3]; human, brain homogenate
  remaining at 2 h, 1 μM: 51.4%
[4]; IN 5.5 mg/kg single dose, 5 min, Rat 1
  P8 concentration in plasma: 137 ng/mL
[4]; IN 5.5 mg/kg single dose, 5 min, Rat 2
  P8 concentration in plasma: 262 ng/mL
[4]; IN 5.5 mg/kg single dose, 5 min, Rat 3
  P8 concentration in plasma: 191 ng/mL
[4]; IN 5.5 mg/kg single dose, 10 min, Rat 2
  P8 concentration in CSF: 3.09 ng/mL
[4]; IN 5.5 mg/kg single dose, 10 min, Rat 3
  P8 concentration in CSF: 32.8 ng/mL
[4]; IN 5.5 mg/kg single dose, 15 min, Rat 1
  P8 concentration in plasma: 102 ng/mL
[4]; IN 5.5 mg/kg single dose, 15 min, Rat 2
  P8 concentration in plasma: 234 ng/mL
[4]; IN 5.5 mg/kg single dose, 15 min, Rat 3
  P8 concentration in plasma: 150 ng/mL
[4]; IN 5.5 mg/kg single dose, 25 min, Rat 1
  P8 concentration in plasma: 60.8 ng/mL
[4]; IN 5.5 mg/kg single dose, 25 min, Rat 2
  P8 concentration in plasma: 123^b ng/mL
[4]; IN 5.5 mg/kg single dose, 25 min, Rat 3
  P8 concentration in plasma: 90.6 ng/mL
[4]; IN 5.5 mg/kg single dose, 30 min, Rat 2
  P8 concentration in CSF: 1.03 ng/mL
[4]; IN 5.5 mg/kg single dose, 30 min, Rat 3
  P8 concentration in CSF: 1.95 ng/mL
[4]; IN 5.5 mg/kg single dose, 35 min, Rat 1
  P8 concentration in plasma: 53.7 ng/mL
[4]; IN 5.5 mg/kg single dose, 35 min, Rat 2
  P8 concentration in plasma: 85.9 ng/mL
[4]; IN 5.5 mg/kg single dose, 35 min, Rat 3
  P8 concentration in plasma: 66.0 ng/mL
[4]; IN 5.5 mg/kg single dose, 50 min, Rat 1
  P8 concentration in plasma: 66.1 ng/mL
[4]; IN 5.5 mg/kg single dose, 50 min, Rat 2
  P8 concentration in plasma: 67.7 ng/mL
[4]; IN 5.5 mg/kg single dose, 50 min, Rat 3
  P8 concentration in plasma: 45.1 ng/mL
[4]; IN 5.5 mg/kg single dose, 60 min, Rat 1
  P8 concentration in CSF: 1.18 ng/mL
[4]; IN 5.5 mg/kg single dose, 60 min, Rat 2
  P8 concentration in CSF: 0.632 ng/mL
[4]; IN 5.5 mg/kg single dose, 60 min, Rat 3
  P8 concentration in CSF: 1.28 ng/mL
[4]; IN 5.5 mg/kg single dose, 70 min, Rat 1
  P8 concentration in plasma: 37.6 ng/mL
[4]; IN 5.5 mg/kg single dose, 70 min, Rat 2
  P8 concentration in plasma: 55.3 ng/mL
[4]; IN 5.5 mg/kg single dose, 70 min, Rat 3
  P8 concentration in plasma: 32.1 ng/mL
[4]; IN 5.5 mg/kg single dose, 90 min, Rat 1
  P8 concentration in plasma: 32.2 ng/mL
[4]; IN 5.5 mg/kg single dose, 90 min, Rat 2
  P8 concentration in plasma: 42.8 ng/mL
[4]; IN 5.5 mg/kg single dose, 90 min, Rat 3
  P8 concentration in plasma: 20.7 ng/mL
[4]; IN 5.5 mg/kg single dose, 100 min, Rat 1
  P8 concentration in CSF: 0.537 ng/mL
[4]; IN 5.5 mg/kg single dose, 100 min, Rat 2
  P8 concentration in CSF: 2.39 ng/mL
[4]; IN 5.5 mg/kg single dose, 100 min, Rat 3
  P8 concentration in CSF: 0.532 ng/mL
[4]; IN 5.5 mg/kg single dose, 110 min, Rat 1
  P8 concentration in plasma: 26.0 ng/mL
[4]; IN 5.5 mg/kg single dose, 110 min, Rat 2
  P8 concentration in plasma: 27.0 ng/mL
[4]; IN 5.5 mg/kg single dose, 110 min, Rat 3
  P8 concentration in plasma: 13.9 ng/mL
[4]; IN 5.5 mg/kg single dose, 130 min, Rat 1
  P8 concentration in plasma: 33.2 ng/mL
[4]; IN 5.5 mg/kg single dose, 130 min, Rat 2
  P8 concentration in plasma: 15.0 ng/mL
[4]; IN 5.5 mg/kg single dose, 130 min, Rat 3
  P8 concentration in plasma: 14.3 ng/mL
[4]; IN 5.5 mg/kg single dose, 150 min, Rat 1
  P8 concentration in CSF: 0.581 ng/mL
[4]; IN 5.5 mg/kg single dose, 150 min, Rat 3
  P8 concentration in CSF: 1.16 ng/mL
[4]; IN 5.5 mg/kg single dose, 165 min, Rat 1
  P8 concentration in plasma: 32.7 ng/mL
[4]; IN 5.5 mg/kg single dose, 165 min, Rat 2
  P8 concentration in plasma: 14.9 ng/mL
[4]; IN 5.5 mg/kg single dose, 165 min, Rat 3
  P8 concentration in plasma: 17.1 ng/mL
[4]; IV 11.0 mg/kg single dose, 5 min, Rat 1
  P8 concentration in plasma: 102,000 ng/mL
[4]; IV 11.0 mg/kg single dose, 5 min, Rat 2
  P8 concentration in plasma: 45,300 ng/mL
[4]; IV 11.0 mg/kg single dose, 5 min, Rat 3
  P8 concentration in plasma: 43,600 ng/mL
[4]; IV 11.0 mg/kg single dose, 10 min, Rat 2
  P8 concentration in CSF: 50.1^c ng/mL
[4]; IV 11.0 mg/kg single dose, 10 min, Rat 3
  P8 concentration in CSF: 85.7^c ng/mL
[4]; IV 11.0 mg/kg single dose, 15 min, Rat 2
  P8 concentration in plasma: 12,600 ng/mL
[4]; IV 11.0 mg/kg single dose, 15 min, Rat 3
  P8 concentration in plasma: 8,460 ng/mL
[4]; IV 11.0 mg/kg single dose, 25 min, Rat 1
  P8 concentration in plasma: 4,250 ng/mL
[4]; IV 11.0 mg/kg single dose, 25 min, Rat 2
  P8 concentration in plasma: 5,650 ng/mL
[4]; IV 11.0 mg/kg single dose, 25 min, Rat 3
  P8 concentration in plasma: 3,230 ng/mL
[4]; IV 11.0 mg/kg single dose, 30 min, Rat 1
  P8 concentration in CSF: 42.5 ng/mL
[4]; IV 11.0 mg/kg single dose, 30 min, Rat 2
  P8 concentration in CSF: 48.2^c ng/mL
[4]; IV 11.0 mg/kg single dose, 30 min, Rat 3
  P8 concentration in CSF: 39.3 ng/mL
[4]; IV 11.0 mg/kg single dose, 35 min, Rat 1
  P8 concentration in plasma: 2,160 ng/mL
[4]; IV 11.0 mg/kg single dose, 35 min, Rat 2
  P8 concentration in plasma: 2,710 ng/mL
[4]; IV 11.0 mg/kg single dose, 35 min, Rat 3
  P8 concentration in plasma: 1,770 ng/mL
[4]; IV 11.0 mg/kg single dose, 50 min, Rat 1
  P8 concentration in plasma: 878 ng/mL
[4]; IV 11.0 mg/kg single dose, 50 min, Rat 2
  P8 concentration in plasma: 1,190 ng/mL
[4]; IV 11.0 mg/kg single dose, 50 min, Rat 3
  P8 concentration in plasma: 713 ng/mL
[4]; IV 11.0 mg/kg single dose, 60 min, Rat 1
  P8 concentration in CSF: 22.8 ng/mL
[4]; IV 11.0 mg/kg single dose, 60 min, Rat 2
  P8 concentration in CSF: 17.8 ng/mL
[4]; IV 11.0 mg/kg single dose, 60 min, Rat 3
  P8 concentration in CSF: 16.9 ng/mL
[4]; IV 11.0 mg/kg single dose, 70 min, Rat 1
  P8 concentration in plasma: 392 ng/mL
[4]; IV 11.0 mg/kg single dose, 70 min, Rat 2
  P8 concentration in plasma: 313 ng/mL
[4]; IV 11.0 mg/kg single dose, 70 min, Rat 3
  P8 concentration in plasma: 199 ng/mL
[4]; IV 11.0 mg/kg single dose, 100 min, Rat 1
  P8 concentration in CSF: 10.7 ng/mL
[4]; IV 11.0 mg/kg single dose, 100 min, Rat 2
  P8 concentration in CSF: 8.69 ng/mL
[4]; IV 11.0 mg/kg single dose, 100 min, Rat 3
  P8 concentration in CSF: 4.08 ng/mL
[4]; IV 11.0 mg/kg single dose, 110 min, Rat 1
  P8 concentration in plasma: 93.1 ng/mL
